# Article PMC3129651 (Pharmaceutical research, 2010)
# Entries after “also recorded” stand apart in the source; their conditions may differ. Where a name gives a salt, the structure may show the parent alone. Read-outs that look alike come from different tables or passages of the source.
# Legend:
# [1] = tested on: suspended rat hepatocytes; assay: Preliminary uptake time course in suspended rat hepatocytes sampling over 60min
# [2] = tested on: human sandwich-cultured hepatocytes; assay: 20-min efflux study in day 7 human sandwich-cultured hepatocytes; type: in vitro ADME
# [3] = tested on: WT sandwich-cultured rat hepatocytes; assay: 10-min accumulation study; type: in vitro ADME; conditions: 2μM GF120918; siNT- and siBcrp-infected rat SCH
# [4] = tested on: WT rat sandwich-cultured hepatocytes; assay: 20-min efflux study in day 4 WT rat sandwich-cultured hepatocytes; type: in vitro ADME
# Outline: (§1)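 Male Wistar WT or Mrp2-deficient TR⁻ rat hepatocytes were seeded on collagen I 6-well plates (~1.5 × 10^6 cells/well TR, 1.75 × 10^6 WT), overlaid with Matrigel and used on day 4. They were preloaded for 20 min at 37°C with 99mTc probe (5 μCi/mL) in standard HBSS. Efflux then ran 20 min at 37°C in standard (basolateral) or Ca2+-free HBSS (basolateral + canalicular), with 100 μM MK571, 20 μM GF120918 or 0.6% DMSO. Decay-corrected gamma counts of medium and lysate were taken, and efflux was expressed as % of preloaded mass. n=4 WT, 3 TR livers, triplicate.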
# Oatp [5] = type: in vitro ADME; conditions: suspended WT rat hepatocytes; 3H-E217G 1μM; inhibitor 20μM
# [6] = tested on: suspended WT rat hepatocytes; type: in vitro ADME; conditions: 99mTc-MEB 5μCi/mL, 20μM rifamycin SV, 20μM glycyrrhizic acid, 200μM clonidine, 10μM desipramine, 5μM decynium 22, 10μM ketoprofen
# [7] = tested on: suspended human hepatocytes; type: in vitro ADME; conditions: 99mTc-MEB 5μCi/mL, 20μM rifamycin SV, 200μM clonidine, 10μM desipramine, 5μM decynium 22, 10μM ketoprofen
# OATP [8] = assay: Initial uptake of 3H-E217G in suspended human hepatocytes with inhibitors; type: in vitro ADME; conditions: 3H-E217G 1μM, 20μM rifamycin SV
# [9] = rats, 0.25 mCi dose, 30 min after intravenous administration; cited from earlier work
# [10] = tested on: TR^− rat sandwich-cultured hepatocytes; type: in vitro ADME
# Outline: as §1
# [11] = cited from earlier work
# OCT [12] = assay: Initial uptake of 14C-TEA in suspended human hepatocytes with inhibitors; type: in vitro ADME; conditions: 14C-TEA 20μM, 5μM decynium 22
# Oat2 = molecular target: T1, Oat2 (Rattus norvegicus, UniProt Q5RLM2); assay: 3H-PAH uptake over 60 min in freshly isolated rat hepatocytes; type: in vitro ADME; conditions: 50μM MK571 in the incubation medium
# T1 sequence (Q5RLM2 1-535): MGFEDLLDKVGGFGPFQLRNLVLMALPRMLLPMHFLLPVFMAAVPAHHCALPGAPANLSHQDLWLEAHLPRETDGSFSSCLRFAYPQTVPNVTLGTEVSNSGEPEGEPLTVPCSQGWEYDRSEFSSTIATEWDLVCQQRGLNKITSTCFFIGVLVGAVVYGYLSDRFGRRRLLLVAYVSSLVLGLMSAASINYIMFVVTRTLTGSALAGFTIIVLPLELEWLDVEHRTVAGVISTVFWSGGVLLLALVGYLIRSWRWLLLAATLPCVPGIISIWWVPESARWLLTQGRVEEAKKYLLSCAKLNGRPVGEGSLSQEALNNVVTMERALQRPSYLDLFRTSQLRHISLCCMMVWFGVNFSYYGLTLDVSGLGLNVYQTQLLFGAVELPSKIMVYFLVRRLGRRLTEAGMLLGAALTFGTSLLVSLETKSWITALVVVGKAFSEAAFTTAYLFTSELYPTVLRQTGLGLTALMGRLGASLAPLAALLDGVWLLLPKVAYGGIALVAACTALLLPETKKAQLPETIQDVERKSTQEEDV
# OATP1B3 = conditions: inhibition of OATP1B3; cited from earlier work
# Oct [13] = type: in vitro ADME; conditions: suspended rat hepatocytes, 14C-TEA 20μM, 20μM glycyrrhizic acid; for initial 14C-TEA uptake in the presence of inhibitor: 200μM clonidine, 10μM desipramine
# [14] = tested on: suspended rat hepatocytes
# [15] = human SCH, control, 5μCi/mL, 20min preload
# [16] = TR- rat SCH, 5μCi/mL, 20min preload
# [17] = control WT rat SCH, 5μCi/mL, 20min preload
structure (smiles),measurement,setting,value
"CC[N+](CC)(CC)CC [^14C-TEA, tetraethylammonium]",linear range of uptake,[1],5 min
"COc1cc2c(cc1OC)CN(CCc1ccc(NC(=O)c3cccc4c(=O)c5cccc(OC)c5[nH]c34)cc1)CC2 [GF120918, N-(4-[2-(1,2,3,4-tetrahydro-6,7-dimethoxy-2-isoquinolinyl)ethyl]-phenyl)-9,10-dihydro-5-methoxy-9-oxo-4-acridine carboxamide]",decrease of 99mTc-MIBI basolateral efflux,"[2]; human SCH, GF120918 20μM",~ 2.9 fold
same,decrease of 99mTc-MIBI canalicular efflux,"[2]; human SCH, GF120918 20μM",2.1 fold
same,effect on 99mTc-MIBI BEI and in vitro Clbiliary (biliary excretion),[3],ablated; also recorded: inhibited completely
same,increase in hepatocellular accumulation (cells only) of 99mTc-MIBI,[3],~ 2 fold
same,decrease of 99mTc-MIBI basolateral efflux,"[4]; rat SCH, GF120918 20μM",~ 2.3 fold
same,decrease of 99mTc-MIBI canalicular efflux,"[4]; rat SCH, GF120918 20μM",1.5 fold
CO[C@H]1/C=C/O[C@@]2(C)Oc3c(C)c(O)c4c(O)c(cc(O)c4c3C2=O)NC(=O)/C(C)=C\C=C\[C@H](C)[C@H](O)[C@@H](C)[C@@H](O)[C@@H](C)[C@H](OC(C)=O)[C@@H]1C [rifamycin SV],initial 3H-E217G uptake in the presence of inhibitor,Oatp [5],15.5 % of control
same,initial 99mTc-MEB uptake in the presence of inhibitor,[6],20.7 % of control
same,initial 99mTc-MEB uptake in the presence of inhibitor,[7],35.4 % of control
same,initial 3H-E217G uptake in the presence of inhibitor,OATP [8],51.5 % of control
"Cc1cc(C)c(NC(=O)CN(CC(=O)[O-])CC(=O)[O-])c(C)c1Br.Cc1cc(C)c(NC(=O)CN(CC(=O)[O-])CC(=O)[O-])c(C)c1Br.[99Tc+4] [^99mTc-MEB, ^99mTechnetium-mebrofenin]",dose recovered in the liver,[9],~ 95%
same,"canalicular efflux, human compared to rat SCH",[2]; 20-min efflux,~ 3 fold
same,"hepatocellular content in cell lysate at the end of the 20-min efflux experiment, Human Inhibitor","[2]; day 7 human SCH, Inhibitor = 100μM MK571 for 99mTc-MEB and 20μM GF120918 for 99mTc-MIBI",27.7 ± 0.4% of the total substrate mass preloaded
same,fraction of basolateral efflux,[2]; human SCH,26.7 % of total efflux
same,fraction of canalicular efflux,[2]; human SCH,73.3 % of total efflux
same,total efflux,"[2]; human SCH, 20-min efflux study design",62.4±8.0%
same,basolateral efflux over 20 min,[2]; [15],16.7±0.6 % of total preloaded mass
same,canalicular efflux over 20 min,[2]; [15],45.8±8.6 % of total preloaded mass
same,linear range of uptake,[1],1.5 min
same,basolateral efflux over 20 min,[10]; [16],31.8±6.2 % of total preloaded mass
same,canalicular efflux over 20 min,[10]; [16],negligible; also recorded: completely ablated
same,"hepatocellular content in cell lysate at the end of the 20-min efflux experiment, Rat TR-","[10]; day 4 TR- rat SCH, n=3",78.8 ± 13.2% of the total substrate mass preloaded
same,dose recovered in bile,"[11]; 2.3mCi dose intravenously, healthy human subjects, within 180 min",~ 84%
same,dose recovered in urine,[11]; after 24 hours in humans,~ 1.5 % of the dose
same,dose taken up by the liver,[11]; humans,More than 98%
same,hepatic excretion half-life,[11]; humans,16 min
same,basolateral efflux over 20 min,[4]; [17],25.0±6.7 % of total preloaded mass
same,canalicular efflux over 20 min,[4]; [17],15.3±5.7 % of total preloaded mass
same,"hepatocellular content in cell lysate at the end of the 20-min efflux experiment, Rat Inhibitor","[4]; day 4 WT rat SCH, Inhibitor = 100μM MK571 for 99mTc-MEB and 20μM GF120918 for 99mTc-MIBI",63.4 ± 4.8% of the total substrate mass preloaded
same,fraction of basolateral efflux,[4]; rat SCH,62.0 % of total efflux
same,fraction of canalicular efflux,[4]; rat SCH,38.0 % of total efflux
same,total efflux,"[4]; rat SCH, 20-min efflux study design",40.3±5.4%
CCN1/C(=C/c2ccc3ccccc3[n+]2CC)C=Cc2ccccc21.[I-] [decynium 22],initial 99mTc-MEB uptake in the presence of inhibitor,[6],marginal effects
same,initial 99mTc-MEB uptake in the presence of inhibitor,[7],marginal effects
same,initial 14C-TEA uptake in the presence of inhibitor,OCT [12],54.2 % of control
"CN(C)C(=O)CCSC(SCCC(=O)O)c1cccc(/C=C/c2ccc3ccc(Cl)cc3n2)c1 (stereo not shown) [MK571, MK-571 sodium salt]",effect of inhibitor on 3H-PAH uptake,Oat2,not significantly influenced
same,Ki,OATP1B3,600 nM
Clc1cccc(Cl)c1N=C1NCCN1 [clonidine],initial 14C-TEA uptake in the presence of inhibitor,Oct [13],23.7 % of control
same,initial 99mTc-MEB uptake in the presence of inhibitor,[6],marginal effects
same,initial 99mTc-MEB uptake in the presence of inhibitor,[7],marginal effects
CC1(C)[C@@H](O[C@H]2O[C@H](C(=O)O)[C@@H](O)[C@H](O)[C@H]2O[C@@H]2O[C@H](C(=O)O)[C@@H](O)[C@H](O)[C@H]2O)CC[C@]2(C)[C@H]3C(=O)C=C4[C@@H]5C[C@@](C)(C(=O)O)CC[C@]5(C)CC[C@@]4(C)[C@]3(C)CC[C@@H]12 [glycyrrhizic acid],initial 3H-E217G uptake in the presence of inhibitor,Oatp [5],23.8 % of control
same,reduction of 14C-TEA uptake compared to control,Oct [13],62.1%
same,initial 14C-TEA uptake in the presence of inhibitor,Oct [13],37.9 % of control
same,initial 99mTc-MEB uptake in the presence of inhibitor,[6],39.5 % of control
"C[C@]12CC[C@@H]3c4ccc(O)cc4CC[C@H]3[C@@H]1CC[C@@H]2O[C@@H]1O[C@H](C(=O)O)[C@@H](O)[C@H](O)[C@H]1O [^3H-E217G, Estradiol-17-β-D-glucuronide]",linear range of uptake,[14],2.5 min
